Article PMC5035373 (Diabetes Technology & Therapeutics, 2016)

How the values were obtained:
[1] = Insulin pharmacokinetics after ID; assay type: in vivo, human; details: for Insulin AUC 0–1 / Insulin AUC 0–1.5 / Insulin AUC 4–6: SD; for Cmax, median / Insulin AUC (360 min), median / Tmax, median: 0.2 U/kg
Method in brief: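 Open-label randomized crossover in type 2 diabetics (30–70 y, BMI <35, HbA1c 6.5%–10%, drug-naive or metformin only). Insulin aspart 0.2 U/kg into right lower abdomen, intradermal via MicronJet or SC via pen, 4–14 days apart, fasting or pre-standard meal. Blood at −5 min, baseline, every 10 min to 2 h, then every 30 min to 6 h. Insulin measured by immunoassay; AUC, partial AUCs, AUCID/AUCSC derived.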

[2] = test system: patients with type 2 diabetes; experiment: Safety and tolerability: adverse events, pain per visual analog scale; assay type: in vivo, human
Method in brief: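 All enrolled patients were analysed for safety. Injection-site reactions, AEs and SAEs were recorded on study days and later visits, with their relation to the intervention. Insertion pain was rated on a visual analog scale and preference was surveyed. Intradermal vs SC tolerability was compared within subjects by Wilcoxon paired test.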

[3] = ID via MicronJet needle, all patients, n = 14
[4] = ID via MicronJet needle, before standard meal test, n = 3
[5] = SC conventional needle, all patients, n = 14
[6] = SC conventional needle, before standard meal test, n = 3
[7] = SC conventional needle, fasting, n = 11

Question: Which results are given for Insulin aspart?
Answer: Insulin AUC 0–1 ([1]; ID MicronJet, 0–1 h, fasting population n = 11, mean ± SD): 3695.2 ± 1593.3 μU/mL/min; Insulin AUC 0–1.5 ([1]; ID MicronJet, 0–1.5 h, fasting population n = 11, mean ± SD): 4912.0 ± 2154.6 μU/mL/min; Insulin AUC 0–1.5 ([1]; ID MicronJet, 0–1.5 h postinjection, overall population n = 14, mean ± SD): 5156.3 ± 1988.7 μU/mL/min; Insulin AUC 4–6 ([1]; ID MicronJet, 4–6 h, fasting population n = 11, mean ± SD): 2027.3 ± 946.5 μU/mL/min; Insulin AUC 4–6 ([1]; ID MicronJet, 4–6 h postinjection, overall population n = 14, mean ± SD): 2054.4 ± 857.7 μU/mL/min; Cmax, median [1, 3]: 80 μU/mL; Insulin AUC (360 min), median [1, 3]: 9913.75 μU/mL/min; Tmax, median [1, 3]: 0.583 h; Cmax, median [1, 4]: 95 μU/mL; Insulin AUC (360 min), median [1, 4]: 12690 μU/mL/min; Tmax, median [1, 4]: 0.833 h; Cmax, median ([1]; ID via MicronJet needle, fasting, n = 11): 79 μU/mL; Cmax, median [1, 5]: 55 μU/mL; Insulin AUC (360 min), median [1, 5]: 10936.25 μU/mL/min; Tmax, median [1, 5]: 1.46 h; Cmax, median [1, 6]: 68 μU/mL; Insulin AUC (360 min), median [1, 6]: 13960 μU/mL/min; Tmax, median [1, 6]: 1.17 h; Cmax, median [1, 7]: 54.5 μU/mL; Insulin AUC (360 min), median [1, 7]: 10,407.5 μU/mL/min; Tmax, median ([1]; SC via NovoPen conventional needle, fasting, n = 11, type 2 diabetes): 1.5 h; Insulin AUC 0–1 ([1]; SC, 0–1 h, fasting population n = 11, mean ± SD): 2346.1 ± 609.7 μU/mL/min; Insulin AUC 0–1 ([1]; SC, 0–1 h postinjection, overall population n = 14, mean ± SD, post hoc): 2534.1 ± 737.1 μU/mL/min; Insulin AUC 0–1.5 ([1]; SC, 0–1.5 h, fasting population n = 11, mean ± SD): 3647.7 ± 904.0 μU/mL/min; Insulin AUC 0–1.5 ([1]; SC, 0–1.5 h postinjection, overall population n = 14, mean ± SD): 4035.4 ± 1255.9 μU/mL/min; Insulin AUC 4–6 ([1]; SC, 4–6 h, fasting population n = 11, mean ± SD): 2903.3 ± 1571.9 μU/mL/min; Insulin AUC 4–6 ([1]; SC, 4–6 h postinjection, overall population n = 14, mean ± SD): 2929.0 ± 1412.1 μU/mL/min; Subjects experiencing AEs ([2]; 17 patients in safety analysis, 5 AEs in total): 3 of 17; Local AEs (injection site reactions) ([2]; all 17 patients, ID and SC injections): No local AEs (injection site reactions) were reported
